Laboratory results from PubChem BioAssay.
Values without a mark were called inactive. Inconclusive results are not listed. The source made the active and inactive calls.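 The calls were made as follows, unless noted: active = growth inhibition above 25% in both replicates, a cutoff set 3 SD above the mean; inconclusive = above 25% in only one replicate; inactive = the rest.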

Legend:
[1] = OD615 S. cerevisiae growth inhibition, permissive medium, pilot counter-assay, permissive growth control for S. cerevisiae lifespan shortening project (AID 705); conditions: OD615, 24 h, at 10 µM, hits give high values
Outline: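 Material: engineered DeaD yeast; Compound: one dose 10 µM, DMSO 0.25% final; Detection: absorbance (optical density) at 615 nm; Buffer or medium: permissive raffinose/galactose medium; Timing: 24 h exposure, 30 °C.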

[2] = Restrictive medium S. cerevisiae growth inhibition, OD615, pilot screen of yeast lifespan reduction project, restrictive growth control (AID 706;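 active = growth inhibition above a set limit, 3 SD over mean compound inhibition, in both replicates, cut at about 43% in these data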;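 also: modified DeaD lifespan yeast strain shifted to restrictive glucose medium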); conditions: OD615, 48 h, at 10 µM, hits give high values
Outline: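 Buffer or medium: restrictive glucose medium (CSMM-D); test system: modified S. cerevisiae; doses: single dose of 10 µM compound final, 0.25% DMSO; schedule: 48 h compound exposure at 30 °C; detection: absorbance (optical density) measured at 615 nm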

[3] = viability gain of MRP-1-high H69AR cells under doxorubicin, pilot screen, MRP-1 activator project, CellTiter-Glo, duplicate (AID 807;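 active = viability increase at or above a cutoff of the median across tested compounds plus 3 SD, cut at about 8.5% in these data, passing the limit was not always enough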;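 also: compound pretreatment 18-22 h then 72 h combined with doxorubicin; 0% = doxorubicin alone and 100% = vehicle without doxorubicin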); conditions: H69AR viability with doxorubicin, CellTiter-Glo luminescence; at 10 µM; hits give high values
[4] = growth suppression of beta-catenin knockout HCT116, pilot screen, human colon tumor cells (AID 823;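 active = cell viability at or below a set limit in both duplicate runs, the limit being the all-compound median minus 4 SD, cut at about 23% in these data, passing the limit was not always enough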;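 also: 0% = wells killed by 20 µM Hyamine and 100% = untreated DMSO cell wells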); conditions: CellTiter-Glo, 60 h, at 10 µM, hits give low values
[5] = growth suppression of PTEN-deleted HCT116, pilot screen, cell-based, HCT116 clonal line, CellTiter-Glo (AID 824;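 active = viability at or below 27.92% in each of two runs, the all-compound median minus 4 SD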;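 also: 0% = 20 µM Hyamine control and 100% = vehicle cell control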); conditions: 60 h, at 10 µM, hits give low values
[6] = inhibitors of the yeast RAM network, pilot screen, dse1pr::URA3 reporter, 5-FOA selection (AID 869;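 active = inhibition over a set limit, the all-compound mean plus 3 SD, in both replicate runs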;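 also: 0% = DMSO wells with no growth and 100% = 10 µM 1-NA-PP1 with full growth; RAM network block rescues cells from 5-FOA so hits raise OD615 growth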); conditions: S. cerevisiae dse1pr::URA3 5-FOA growth, OD615, 2 d; at 10 µM; hits give high values; strain carries analog-sensitive mutant Cbk1 kinase
[7] = RAM signaling pathway blockade in yeast – S. cerevisiae, Pdr1DBD-CYC8 efflux-inhibited sensitized strain, primary screen (AID 1298;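 active = RAM network inhibition above 8.4% in each of two replicates, 3 SD over the compound average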;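 also: 0% = DMSO untreated cells without growth and 100% = 10 µM 1-NA-PP1 full growth; higher means more yeast growth rescued from 5-FOA killing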); conditions: S. cerevisiae cbk1-as DSE1-URA3 strain, 5-FOA growth OD615, 2 d; at 50 µM; hits give high values

| SMILES | growth inhibition [1] [%] | growth inhibition [2] [%] | viability increase [3] [%] | viability [4] | viability [5] | inhibition [6] [%] | RAM network inhibition [7] [%] |
| --- | --- | --- | --- | --- | --- | --- | --- |
| CSc1oc(-c2ccc(F)cc2)nc1S(=O)(=O)c1ccc(F)cc1 | -2.23 | -6.25 | -1.96 | 85.1% | 79.6% | 1.59 | 4.1 |
| CC(=O)C(Sc1ccc2nnc(-c3ccc(F)cc3)n2n1)C(C)=O | 2.49 | 26.7 | -3.38 | 91% | 86.3% | -0.355 | 7.13 |
| O=C(CCCN1C(=O)c2ccccc2C1=O)Nc1ccccc1C(=O)N1CCOCC1 | -5.06 | 2.61 | 0.44 | 102% | 103% | 0.11 | 3.36 |
| Cc1nc(N2CCCCC2)c2sc(=S)n(C)c2n1 | -7.24 | 7.63 | 1.13 | 82.2% | 81.9% | 0.955 | 2.15 |
| Cn1c(Cn2c(=O)sc3ccccc32)nnc1SCc1ccccc1F | -4.61 | 5.46 | -0.13 | 96.6% | 97.4% | 2.95 | 5.27 |
| Cc1ccc(CNC(=O)CCCNS(=O)(=O)c2cccc3nonc23)cc1 | -4.66 | 0.525 | -1.25 | 101% | 101% | -0.185 | 3 |
| Cn1c(=O)oc2cc(S(=O)(=O)NCCN3CCc4ccccc4C3)ccc21 | -14.3 | -10.7 | -3.63 | 98.5% | 89.9% | 1.6 | 0.61 |
| CC(=O)c1cccc(NC(=O)C2CCN(S(=O)(=O)c3ccc(F)cc3)CC2)c1 | -6.23 | 1.16 | -2.82 | 92% | 93.5% | 3.66 | 5.67 |
| Cc1ccccc1-c1ccc(Nc2ccc(C(=O)N3CCOCC3)cc2)nn1 | 1.06 | -5.71 | -2.49 | 98.4% | 97.2% | 1.39 | -0.83 |
| COCCCN(C(=O)Nc1ccc(C)c(C)c1)C(C)c1ccccn1 (configuration not stated) | 2.01 | 11.8 | -1.65 | 102% | 89.8% | 2.15 | 5.96 |
| COc1cccc(-c2nc(CS(=O)(=O)CC(=O)NCc3ccccc3)c(C)o2)c1 | 6.62 | 8.33 | -0.84 | 94.8% | 88.1% | 1.4 | 3.28 |
| COC(=O)c1cnn2c(C)c(Cc3cccc(F)c3)c(C)nc12 | -5.12 | -16 | -5.7 | 92.3% | 80.9% | 1.53 | 2.9 |
| CCc1c(C)nc(SCC(=O)Nc2ccc(Br)cc2)[nH]c1=O | -11.9 | 0.39 | 1.64 | 98.3% | 103% | 1.89 | 3.9 |
| O=C(Oc1c(Cl)cc(Cl)c2cccnc12)N1CCOCC1 | -1.54 | 2.49 | -2.13 | 99.7% | 95.3% | 0.74 | 0.25 |
| O=C(Cn1c(NCCCO)nc2ccccc21)c1cccs1 | -5.45 | -2.54 | -1.98 | 110% | 91.7% | 2.46 | 0.62 |
| O=C(NCCCn1ccnc1)c1cccc(S(=O)(=O)Nc2ccccc2F)c1 | -13.9 | -26.1 | -0.61 | 92.3% | 92.8% | 2.51 | 5.99 |
| O=C(NCc1ccccn1)C1CC(=O)N(C2CCCC2)C1 (configuration not stated) | -5.27 | 4.21 | 1.73 | 103% | 96.9% | 1.5 | 2.33 |
| COc1cc2[nH]c(=O)n(CCCC(=O)NCCc3ccccc3)c(=O)c2cc1OC | -4.08 | -7.02 | -3.37 | 99% | 94.5% | 3.42 | 2.87 |

| SMILES | growth inhibition [1] [%] | growth inhibition [2] [%] | viability increase [3] [%] | viability [4] | viability [5] | inhibition [6] [%] | RAM network inhibition [7] [%] |
| --- | --- | --- | --- | --- | --- | --- | --- |
| Cc1nc(Nc2nc3ccccc3o2)nc2c1CCC2 | 9.76 | 16.7 | -1.82 | 77.7% | 76% | 0.225 | -0.26 |
| COc1ccc(S(=O)(=O)Cc2ccc(C(=O)N3CCN(c4cccc(C)c4C)CC3)o2)cc1 | -1.63 | -1.19 | -5.44 | 13% (active) | 17.6% (active) | 1.52 | 3.74 |
| C=CCn1c(SCC(=O)NCc2ccco2)nc2sc3c(c2c1=O)CCC3 | -1.65 | 0.995 | -4.9 | 98.6% | 92.6% | 2.48 | 1.5 |
| CCOc1ccc(N(CC(=O)O)S(=O)(=O)c2ccc(OC)c(OC)c2)cc1 | -8.3 | -13.4 | -0.45 | 95.5% | 95.3% | 1.32 | 1.05 |
| COc1ccc(OC)c(NC(=O)c2ccc(CN3CCOCC3)cc2)c1 | 9.65 | 0.145 | 0.88 | 104% | 111% | 1.52 | 4.85 |
| Cc1cc(Nc2ccc(F)cc2Cl)n2nc(C)nc2n1 | -9.76 | -13 | -0.59 | 109% | 99.6% | 1.51 | 2.31 |
| O=C(c1ccc(CN2CCOCC2)cc1)N1CCN(Cc2ccccc2)CC1 | -15 | -5.85 | 0.28 | 97.5% | 97.9% | 0.83 | 12.1 |
| Cc1nc2sc(C(c3ccco3)N3CCN(c4ccc(F)cc4)CC3)c(O)n2n1 (configuration not stated) | 0.055 | -7.21 | -0.62 | 107% | 99.9% | 1.52 | 3.54 |
| CC(=O)Nc1ccc(S(=O)(=O)c2ccc(N)cc2)cc1N | -3.35 | 2.46 | -1.15 | 104% | 98.8% | 2.1 | 3.91 |
| CSCC[C@@H](C(=O)O)N1Cc2ccccc2C1=O | 7.93 | 6.17 | 0 | 105% | 103% | 1.69 | -0.16 |
| CCOC(=O)CON1C(=O)C(C)(C)N(OCC(=O)OCC)C(=O)C1(C)C | -0.865 | -9.37 | -0.75 | 104% | 101% | 0.38 | 1.33 |
| COc1cc2[nH]c(=O)n(CCCCCC(=O)N3CCN(c4ccccc4)CC3)c(=O)c2cc1OC | -20.4 | -2.1 | -4.46 | 58.5% | 52.5% | 1.25 | 0.58 |
| CCOc1ccc(C2CC(c3ccc(F)cc3)Nc3nc(N)nn32)cc1 (configuration not stated) | 4.3 | 6.27 | 2.97 | 105% | 101% | 0.7 | 0.88 |
| CCCNC(=O)c1noc2c1CCc1ccccc1-2 | -1.21 | 5.41 | -1.54 | 98.3% | 104% | 0.305 | -1.13 |
| OC(COc1ccc2ccccc2c1)CN1CCN(c2ccc(F)cc2)CC1 (configuration not stated) | 3.06 | -5.26 | -4.36 | 81.7% | 84.4% | 1.09 | 1.23 |
| COc1ccc(CN2CCNC(=O)C2CC(=O)O)cc1OC (configuration not stated) | -14.2 | -7.95 | 1.18 | 105% | 101% | 0.38 | -0.52 |
| CCOc1ccc(N(CC(=O)O)S(=O)(=O)c2cccnc2)cc1 | -0.125 | -2.17 | 1.18 | 94.4% | 102% | -0.27 | 7.23 |
| Cc1ccc(NC(=O)c2cc(-c3cccc(O)c3)on2)cc1C | -19.1 | -5.78 | -0.54 | 92.1% | 87% | 3.14 | 4.28 |
